Test results from ChEMBL document CHEMBL1142492 (J Med Chem, 2008).

Legend:
[1] = molecular target: Serine/threonine-protein kinase 17A (Homo sapiens) (UniProt Q9UEE5); assay: Inhibition of DRAK1 at 3 uM
[2] = molecular target: D(1A) dopamine receptor (Homo sapiens) (UniProt P21728); assay: Inhibition of human dopamine D1 receptor at 3 uM
[3] = molecular target: Calcium/calmodulin-dependent protein kinase kinase 1 (Homo sapiens) (UniProt Q8N5S9); assay: Inhibition of CAMKK1 at 3 uM
[4] = test system: Epidermal growth factor receptor (Homo sapiens), P00533 [L861Q]; assay: Inhibition of EGFR L861Q mutant at 3 uM; format: protein assay
Outline: (§1)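 Single-concentration kinase panel scoring: each value is the percentage of enzyme activity remaining relative to a DMSO-only control. An activity statistically indistinct from DMSO control was scored "no hit".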

[5] = molecular target: Estrogen receptor (Homo sapiens) (UniProt P03372); assay: Inhibition of human ERalpha at 3 uM
Outline: (§2)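 Counter-screen binding/enzyme panel at single 3 μM, n=2; results as percent inhibition. Species per target as listed (rat NMDA, GABAA sites; human receptors, transporters; rabbit ACE).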

in vivo = conditions: Sprague-Dawley, rat, plasma, iv, 1 mg/kg
[6] = test system: Tyrosine-protein kinase ABL1 (Homo sapiens), P00519 [E255K]; assay: Inhibition of ABL1E255K mutant at 3 uM
[7] = test system: Serine/threonine-protein kinase B-raf (Homo sapiens), P15056 [V600E]; assay: Inhibition of BRAF V600E mutant at 3 uM
[8] = molecular target: Platelet-derived growth factor receptor alpha (Homo sapiens) (UniProt P16234); assay: Inhibition of PDGFRA at 3 uM
Sequence of Platelet-derived growth factor receptor alpha (Homo sapiens) (P16234 whole entry): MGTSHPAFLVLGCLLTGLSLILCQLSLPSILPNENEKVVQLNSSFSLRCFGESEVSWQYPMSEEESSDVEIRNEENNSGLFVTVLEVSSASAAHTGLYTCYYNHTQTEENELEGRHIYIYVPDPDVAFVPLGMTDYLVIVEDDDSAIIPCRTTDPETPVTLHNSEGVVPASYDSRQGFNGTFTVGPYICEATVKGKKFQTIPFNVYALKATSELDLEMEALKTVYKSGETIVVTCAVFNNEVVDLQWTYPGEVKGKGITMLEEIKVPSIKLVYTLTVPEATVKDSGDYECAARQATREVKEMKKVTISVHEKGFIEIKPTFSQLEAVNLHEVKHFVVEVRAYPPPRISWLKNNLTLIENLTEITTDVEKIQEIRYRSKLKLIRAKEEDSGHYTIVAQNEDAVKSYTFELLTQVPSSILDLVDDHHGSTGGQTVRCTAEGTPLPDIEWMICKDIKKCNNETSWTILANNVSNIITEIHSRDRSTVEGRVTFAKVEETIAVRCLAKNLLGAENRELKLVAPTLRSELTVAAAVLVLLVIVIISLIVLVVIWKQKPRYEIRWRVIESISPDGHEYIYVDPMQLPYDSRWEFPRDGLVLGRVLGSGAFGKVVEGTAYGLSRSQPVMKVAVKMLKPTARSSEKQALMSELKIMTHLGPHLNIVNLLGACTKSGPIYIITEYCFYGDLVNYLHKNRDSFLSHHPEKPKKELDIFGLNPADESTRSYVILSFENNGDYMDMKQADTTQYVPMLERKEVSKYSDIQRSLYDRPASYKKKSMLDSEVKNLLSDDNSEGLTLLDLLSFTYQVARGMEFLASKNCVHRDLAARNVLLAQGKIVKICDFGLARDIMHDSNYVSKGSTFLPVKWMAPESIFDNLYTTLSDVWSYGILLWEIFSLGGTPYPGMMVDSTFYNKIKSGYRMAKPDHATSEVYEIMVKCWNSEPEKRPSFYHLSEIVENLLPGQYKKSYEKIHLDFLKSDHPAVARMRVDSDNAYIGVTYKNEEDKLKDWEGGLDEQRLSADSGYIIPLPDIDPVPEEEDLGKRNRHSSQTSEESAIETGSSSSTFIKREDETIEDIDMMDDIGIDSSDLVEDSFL

[9] = molecular target: Platelet-derived growth factor receptor beta (Homo sapiens) (UniProt P09619); assay: Inhibition of PDGFRB at 3 uM
[10] = molecular target: Vascular endothelial growth factor receptor 2 (Homo sapiens) (UniProt P35968); assay: Inhibition of VEGFR2 at 3 uM
[11] = molecular target: RAC-beta serine/threonine-protein kinase (Homo sapiens) (UniProt P31751); assay: Inhibition of AKT2 at 3 uM
Sequence of RAC-beta serine/threonine-protein kinase (Homo sapiens) (P31751 whole entry, canonical isoform): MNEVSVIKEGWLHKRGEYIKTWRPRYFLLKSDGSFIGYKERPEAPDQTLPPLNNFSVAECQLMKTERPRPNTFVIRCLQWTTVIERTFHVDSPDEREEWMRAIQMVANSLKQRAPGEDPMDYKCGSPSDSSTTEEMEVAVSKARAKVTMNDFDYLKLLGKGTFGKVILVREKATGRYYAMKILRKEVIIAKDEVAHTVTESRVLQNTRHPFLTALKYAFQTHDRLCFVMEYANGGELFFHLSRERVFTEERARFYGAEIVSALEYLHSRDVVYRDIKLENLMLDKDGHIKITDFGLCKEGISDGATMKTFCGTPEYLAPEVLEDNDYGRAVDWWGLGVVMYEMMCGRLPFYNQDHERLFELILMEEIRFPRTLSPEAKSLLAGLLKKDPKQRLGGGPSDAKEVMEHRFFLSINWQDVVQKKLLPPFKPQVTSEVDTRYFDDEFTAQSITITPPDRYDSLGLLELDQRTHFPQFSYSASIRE

[12] = molecular target: Casein kinase I isoform epsilon (Homo sapiens) (UniProt P49674); assay: Inhibition of CSNK1E at 3 uM
[13] = molecular target: Serine/threonine-protein kinase RIO2 (Homo sapiens) (UniProt Q9BVS4); assay: Inhibition of RIOK2 at 3 uM
[14] = molecular target: Activin receptor type-1 (Homo sapiens) (UniProt Q04771); assay: Inhibition of ACVR1 at 3 uM
Rattus norvegicus = organism: Rattus norvegicus; conditions: 3 uM
[15] = test system: Proto-oncogene tyrosine-protein kinase receptor Ret (Homo sapiens), P07949 [V804L]; assay: Inhibition of RET V804L mutant at 3 uM
[16] = molecular target: Phosphatidylinositol 4-phosphate 5-kinase type-1 alpha (Homo sapiens) (UniProt Q99755); assay: Inhibition of PIP5K1A at 3 uM
[17] = molecular target: Serine/threonine-protein kinase ULK1 (Homo sapiens) (UniProt O75385); assay: Inhibition of ULK1 at 3 uM
[18] = molecular target: Tyrosine-protein kinase Srms (Homo sapiens) (UniProt Q9H3Y6); assay: Inhibition of SRMS at 3 uM
[19] = molecular target: Calcium/calmodulin-dependent protein kinase kinase 2 (Homo sapiens) (UniProt Q96RR4); assay: Inhibition of CAMKK2 at 3 uM
[20] = molecular target: Misshapen-like kinase 1 (Homo sapiens) (UniProt Q8N4C8); assay: Inhibition of MINK at 3 uM
[21] = molecular target: NUAK family SNF1-like kinase 2 (Homo sapiens) (UniProt Q9H093); assay: Inhibition of SNARK at 3 uM
Sequence of NUAK family SNF1-like kinase 2 (Homo sapiens) (Q9H093 whole entry): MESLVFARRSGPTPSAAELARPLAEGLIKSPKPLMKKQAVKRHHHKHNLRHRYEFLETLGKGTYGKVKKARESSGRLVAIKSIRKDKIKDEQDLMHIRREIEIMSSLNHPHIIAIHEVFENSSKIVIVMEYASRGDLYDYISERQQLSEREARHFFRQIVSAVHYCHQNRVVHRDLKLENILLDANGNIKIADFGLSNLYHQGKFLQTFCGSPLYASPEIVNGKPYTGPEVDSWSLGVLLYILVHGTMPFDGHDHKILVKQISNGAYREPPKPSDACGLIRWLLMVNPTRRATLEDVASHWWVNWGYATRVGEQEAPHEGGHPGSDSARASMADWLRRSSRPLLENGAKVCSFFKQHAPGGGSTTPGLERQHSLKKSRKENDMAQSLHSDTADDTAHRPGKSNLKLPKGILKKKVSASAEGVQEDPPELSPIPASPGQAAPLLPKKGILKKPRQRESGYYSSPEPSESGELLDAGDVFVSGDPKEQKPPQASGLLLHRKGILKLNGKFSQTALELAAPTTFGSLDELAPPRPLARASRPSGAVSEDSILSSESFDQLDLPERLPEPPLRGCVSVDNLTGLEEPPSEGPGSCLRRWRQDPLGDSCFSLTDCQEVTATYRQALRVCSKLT

[22] = molecular target: Tyrosine-protein kinase Yes (Homo sapiens) (UniProt P07947); assay: Inhibition of YES at 3 uM
[23] = molecular target: Protein-tyrosine kinase 2-beta (Homo sapiens) (UniProt Q14289); assay: Inhibition of PTK2B at 3 uM
[24] = molecular target: Serine/threonine-protein kinase MARK1 (Homo sapiens) (UniProt Q9P0L2); assay: Inhibition of MARK1 at 3 uM
[25] = molecular target: Serine/threonine-protein kinase 33 (Homo sapiens) (UniProt Q9BYT3); assay: Inhibition of STK33 at 3 uM
Sequence of Serine/threonine-protein kinase 33 (Homo sapiens) (Q9BYT3 whole entry, looked up): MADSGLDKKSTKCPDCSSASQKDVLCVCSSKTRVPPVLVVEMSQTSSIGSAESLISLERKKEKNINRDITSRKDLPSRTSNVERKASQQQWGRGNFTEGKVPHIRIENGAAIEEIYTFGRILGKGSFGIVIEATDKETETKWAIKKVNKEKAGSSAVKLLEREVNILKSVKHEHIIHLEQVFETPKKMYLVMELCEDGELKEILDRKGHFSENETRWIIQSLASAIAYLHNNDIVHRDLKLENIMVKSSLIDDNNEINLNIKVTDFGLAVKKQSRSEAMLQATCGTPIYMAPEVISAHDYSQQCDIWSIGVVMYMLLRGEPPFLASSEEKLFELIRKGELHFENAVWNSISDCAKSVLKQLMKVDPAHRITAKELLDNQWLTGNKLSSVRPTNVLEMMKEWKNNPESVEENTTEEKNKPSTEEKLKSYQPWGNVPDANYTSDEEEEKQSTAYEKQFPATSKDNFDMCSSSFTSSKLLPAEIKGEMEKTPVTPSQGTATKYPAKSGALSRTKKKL

[26] = molecular target: Cyclin-dependent kinase 16 (Homo sapiens) (UniProt Q00536); assay: Inhibition of PCTK1 at 3 uM
[27] = molecular target: Type-2 angiotensin II receptor (Homo sapiens) (UniProt P50052); assay: Inhibition of human AT2 receptor at 3 uM; outline: as §2
[28] = molecular target: Dual specificity protein kinase TTK (Homo sapiens) (UniProt P33981); assay: Inhibition of TTK at 3 uM
Sequence of Dual specificity protein kinase TTK (Homo sapiens) (P33981 whole entry, canonical isoform): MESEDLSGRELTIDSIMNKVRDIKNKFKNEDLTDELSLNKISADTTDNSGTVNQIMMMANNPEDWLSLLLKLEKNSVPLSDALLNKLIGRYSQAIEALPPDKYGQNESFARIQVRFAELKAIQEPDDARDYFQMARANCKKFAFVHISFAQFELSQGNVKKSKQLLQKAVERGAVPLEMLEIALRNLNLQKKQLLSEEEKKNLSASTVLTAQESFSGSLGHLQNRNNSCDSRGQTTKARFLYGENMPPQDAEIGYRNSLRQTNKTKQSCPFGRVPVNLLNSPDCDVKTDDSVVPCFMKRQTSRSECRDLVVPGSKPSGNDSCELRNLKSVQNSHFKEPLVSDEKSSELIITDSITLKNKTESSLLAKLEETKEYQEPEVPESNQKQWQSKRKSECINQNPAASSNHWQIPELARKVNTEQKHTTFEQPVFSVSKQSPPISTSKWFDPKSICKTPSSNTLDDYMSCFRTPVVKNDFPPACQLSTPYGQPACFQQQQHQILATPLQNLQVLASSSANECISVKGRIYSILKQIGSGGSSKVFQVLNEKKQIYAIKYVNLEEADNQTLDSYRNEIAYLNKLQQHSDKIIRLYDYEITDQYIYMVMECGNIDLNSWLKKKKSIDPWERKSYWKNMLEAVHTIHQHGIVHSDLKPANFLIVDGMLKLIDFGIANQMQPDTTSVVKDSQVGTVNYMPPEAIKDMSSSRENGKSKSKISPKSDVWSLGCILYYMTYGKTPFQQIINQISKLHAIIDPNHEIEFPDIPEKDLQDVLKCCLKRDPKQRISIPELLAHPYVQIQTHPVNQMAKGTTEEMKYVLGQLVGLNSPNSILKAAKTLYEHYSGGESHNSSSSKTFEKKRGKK

[29] = test system: Phosphatidylinositol 4,5-bisphosphate 3-kinase catalytic subunit alpha isoform (Homo sapiens), P42336 [E545K]; assay: Inhibition of PIK3CA E545K mutant at 3 uM
[30] = molecular target: Mast/stem cell growth factor receptor Kit (Homo sapiens) (UniProt P10721); assay: Inhibition of KIT at 3 uM
[31] = molecular target: Calcium/calmodulin-dependent protein kinase type 1 (Homo sapiens) (UniProt Q14012); assay: Inhibition of CAMK1 at 3 uM
[32] = molecular target: Insulin receptor (Homo sapiens) (UniProt P06213); assay: Inhibition of INSR at 3 uM
Homo sapiens = organism: Homo sapiens; conditions: 3 uM
[33] = molecular target: Tyrosine-protein kinase Lyn (Homo sapiens) (UniProt P07948); assay: Inhibition of LYN at 3 uM
[34] = molecular target: SRSF protein kinase 3 (Homo sapiens) (UniProt Q9UPE1); assay: Inhibition of SRPK3 at 3 uM
[35] = molecular target: Inhibitor of nuclear factor kappa-B kinase subunit epsilon (Homo sapiens) (UniProt Q14164); assay: Inhibition of IKK-epsilon at 3 uM
[36] = molecular target: Receptor-interacting serine/threonine-protein kinase 4 (Homo sapiens) (UniProt P57078); assay: Inhibition of RIPK4 at 3 uM
[37] = test system: Mast/stem cell growth factor receptor Kit (Homo sapiens), P10721 [V559D,V654A]; assay: Inhibition of KIT V559D,V654A mutant at 3 uM
[38] = molecular target: Serine/threonine-protein kinase D3 (Homo sapiens) (UniProt O94806); assay: Inhibition of PRKD3 at 3 uM
[39] = molecular target: Citron Rho-interacting kinase (Homo sapiens) (UniProt O14578); assay: Inhibition of CIT at 3 uM
[40] = molecular target: Receptor tyrosine-protein kinase erbB-2 (Homo sapiens) (UniProt P04626); assay: Inhibition of ERBB2 at 3 uM; outline: as §1
Sequence of Receptor tyrosine-protein kinase erbB-2 (Homo sapiens) (P04626 whole entry): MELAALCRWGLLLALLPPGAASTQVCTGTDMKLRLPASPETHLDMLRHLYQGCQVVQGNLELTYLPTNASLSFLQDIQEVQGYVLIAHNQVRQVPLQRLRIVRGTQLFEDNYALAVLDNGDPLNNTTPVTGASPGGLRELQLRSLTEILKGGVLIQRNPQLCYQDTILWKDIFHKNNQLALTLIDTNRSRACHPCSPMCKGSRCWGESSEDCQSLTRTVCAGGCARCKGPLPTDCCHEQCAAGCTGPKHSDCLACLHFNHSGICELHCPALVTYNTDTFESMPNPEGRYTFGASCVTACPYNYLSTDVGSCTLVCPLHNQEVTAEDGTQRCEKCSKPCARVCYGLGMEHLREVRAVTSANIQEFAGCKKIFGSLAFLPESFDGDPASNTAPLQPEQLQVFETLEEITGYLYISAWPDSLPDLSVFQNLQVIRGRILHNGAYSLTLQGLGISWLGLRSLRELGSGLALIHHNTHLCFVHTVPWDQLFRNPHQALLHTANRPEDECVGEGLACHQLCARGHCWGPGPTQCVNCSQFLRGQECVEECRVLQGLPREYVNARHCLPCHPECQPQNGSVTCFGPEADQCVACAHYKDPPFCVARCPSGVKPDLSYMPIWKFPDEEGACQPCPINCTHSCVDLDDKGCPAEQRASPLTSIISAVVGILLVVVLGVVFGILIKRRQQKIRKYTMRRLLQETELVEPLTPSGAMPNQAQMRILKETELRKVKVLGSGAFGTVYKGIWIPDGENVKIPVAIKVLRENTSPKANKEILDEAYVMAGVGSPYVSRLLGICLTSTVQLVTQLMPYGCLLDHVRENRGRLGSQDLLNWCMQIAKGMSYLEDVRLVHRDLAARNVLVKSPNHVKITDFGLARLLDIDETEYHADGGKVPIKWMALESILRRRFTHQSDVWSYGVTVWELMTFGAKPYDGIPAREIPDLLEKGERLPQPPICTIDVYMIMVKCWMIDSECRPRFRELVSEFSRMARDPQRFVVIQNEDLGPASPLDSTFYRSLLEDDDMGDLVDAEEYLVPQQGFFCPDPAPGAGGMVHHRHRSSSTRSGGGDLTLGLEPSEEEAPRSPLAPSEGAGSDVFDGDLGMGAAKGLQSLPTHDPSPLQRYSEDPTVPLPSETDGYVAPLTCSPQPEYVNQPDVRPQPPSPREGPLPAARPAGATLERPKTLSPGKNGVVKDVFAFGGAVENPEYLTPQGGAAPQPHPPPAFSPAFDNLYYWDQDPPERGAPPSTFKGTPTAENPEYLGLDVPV

[41] = molecular target: Non-receptor tyrosine-protein kinase TNK1 (Homo sapiens) (UniProt Q13470); assay: Inhibition of TNK1 at 3 uM
[42] = molecular target: Cyclin-dependent kinase 2 (Homo sapiens) (UniProt P24941); assay: Inhibition of CDK2 at 3 uM
[43] = molecular target: Inhibitor of nuclear factor kappa-B kinase subunit beta (Homo sapiens) (UniProt O14920); assay: Inhibition of IKK-beta at 3 uM

SMILES: CN(C)CCOc1cc(-c2cn[nH]c2)ccc1NC(=O)C1COc2ccccc2O1 (stereo unspecified) [SR-3677]
- inhibition [1]: < 10%
- inhibition [2]: 17%
- inhibition [3]: < 10%
- inhibition [4]: < 10%
- inhibition [5]: -2%
- AUC (in vivo): 0.7 µM·h
- inhibition [6]: < 10%
- inhibition [7]: < 10%
- inhibition [8]: < 10%
- inhibition [9]: < 10%
- inhibition [10]: < 10%
- inhibition [11]: < 10%
- inhibition [12]: < 10%
- inhibition [13]: < 10%
- inhibition [14]: < 10%
- inhibition (Rattus norvegicus): 47%
- inhibition [15]: < 10%
- inhibition [16]: < 10%
- inhibition [17]: < 10%
- inhibition [18]: < 10%
- inhibition [19]: < 10%
- inhibition [20]: < 10%
- inhibition [21]: < 10%
- inhibition [22]: < 10%
- inhibition [23]: < 10%
- inhibition [24]: < 10%
- inhibition [25]: < 10%
- inhibition [26]: < 10%
- inhibition [27]: -1%
- inhibition [28]: < 10%
- inhibition [29]: < 10%
- inhibition [30]: < 10%
- inhibition [31]: < 10%
- inhibition [32]: < 10%
- inhibition (Homo sapiens): 4%
- inhibition [33]: < 10%
- inhibition [34]: < 10%
- inhibition [35]: < 10%
- inhibition [36]: < 10%
- inhibition [37]: < 10%
- inhibition [38]: < 10%
- inhibition [39]: < 10%
- inhibition [40]: < 10%
- inhibition [41]: < 10%
- inhibition [42]: < 10%
- inhibition [43]: < 10%
